According to ChEMBL document CHEMBL4837222, “Design and synthesis of novel benzothiophene analogs as selective estrogen receptor covalent antagonists against breast cancer” (Eur J Med Chem, 2021):

How the values were obtained:
[1] = target: T1, Estrogen receptor (Homo sapiens) (UniProt P03372); assay: Covalent antagonist activity at ERalpha in human MCF7 cells assessed as decrease in estradiol-induced GREB1 mRNA expression level at 0.25 to 10 uM measured after 24 hrs by RT-PCR analysis; type: cell-based; settings: filed as antagonist, dose 0.25-10 µM
T1 sequence (whole entry): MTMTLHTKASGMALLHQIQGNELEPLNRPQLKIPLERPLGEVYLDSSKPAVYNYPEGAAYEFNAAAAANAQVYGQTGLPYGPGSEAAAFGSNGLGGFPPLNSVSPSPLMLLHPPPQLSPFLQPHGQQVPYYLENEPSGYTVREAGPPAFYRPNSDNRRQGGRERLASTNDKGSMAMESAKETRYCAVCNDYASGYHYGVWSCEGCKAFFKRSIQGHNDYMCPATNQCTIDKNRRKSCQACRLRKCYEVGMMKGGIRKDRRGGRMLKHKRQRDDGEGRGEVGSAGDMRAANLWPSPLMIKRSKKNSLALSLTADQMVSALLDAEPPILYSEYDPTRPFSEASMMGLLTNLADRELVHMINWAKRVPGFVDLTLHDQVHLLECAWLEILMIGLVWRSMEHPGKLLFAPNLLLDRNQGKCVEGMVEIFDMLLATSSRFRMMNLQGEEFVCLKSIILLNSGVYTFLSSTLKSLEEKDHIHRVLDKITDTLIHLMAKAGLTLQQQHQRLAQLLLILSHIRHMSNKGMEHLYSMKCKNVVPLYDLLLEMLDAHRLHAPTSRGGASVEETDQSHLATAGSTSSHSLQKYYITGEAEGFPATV
Outline: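 MCF-7 cells stimulated with estradiol, then co-incubated 24 h with compound at 0.25, 0.5, 1 and 10 µM. RNA was reverse-transcribed and GREB1 or TFF1 measured by SYBR Green qPCR: 95 °C 10 min, then 40 cycles of 95 °C 5 s, 60 °C 60 s, 95 °C 15 s. Normalised to GAPDH, ΔΔCT method.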

[2] = system: MCF7; assay: Induction of apoptosis in human MCF7 cells assessed as live cells at 5 uM incubated for 24 hrs by AnnexinV-FITC/propidium iodide staining based flow cytometric analysis (reference value: 98.1%); type: functional
[3] = system: MCF7; assay: Induction of apoptosis in human MCF7 cells assessed as early apoptotic cells at 5 uM incubated for 24 hrs by Annexin-V-FITC/propidium iodide staining based flow cytometric analysis (reference value: 0.8%); type: functional
[4] = system: MCF7; assay: Induction of apoptosis in human MCF7 cells assessed as late apoptotic cells at 5 uM incubated for 24 hrs by AnnexinV-FITC/propidium iodide staining based flow cytometric analysis (reference value: 0.7%); type: functional
[5] = system: MCF7; assay: Induction of apoptosis in human MCF7 cells assessed as early apoptotic cells at 10 uM incubated for 24 hrs by AnnexinV-FITC/propidium iodide staining based flow cytometric analysis (reference value: 0.8%); type: functional
[6] = system: MCF7; assay: Cell cycle arrest in human MCF7 cells assessed as accumulation at G0/G1 phase at 1 uM measured after 48 hrs by propidium iodide staining based flow cytometric analysis (reference value: 24.44%); type: functional
[7] = system: MCF7; assay: Cell cycle arrest in human MCF7 cells assessed as accumulation at S phase at 1 uM measured after 48 hrs by propidium iodide staining based flow cytometric analysis (reference value: 63.32%); type: functional
[8] = system: MCF7; assay: Cell cycle arrest in human MCF7 cells assessed as accumulation at S phase at 5 uM measured after 48 hrs by propidium iodide staining based flow cytometric analysis (reference value: 63.32%); type: functional
[9] = system: MCF7; assay: Cell cycle arrest in human MCF7 cells assessed as accumulation at G2/M phase at 5 uM measured after 48 hrs by propidium iodide staining based flow cytometric analysis (reference value: 12.24%); type: functional
[10] = system: MCF7; assay: Cell cycle arrest in human MCF7 cells assessed as accumulation at G0/G1 phase at 10 uM measured after 48 hrs by propidium iodide staining based flow cytometric analysis (reference value: 24.44%); type: functional
[11] = Lipophilicity, logD of compound; type: physicochemical; settings: octanol/water
[12] = Half life in rat liver microsomes; type: ADME, Microsome
[13] = Intrinsic clearance in rat; type: ADME

inhibition [1]: Dose-Dependent Effect
logD [11]: 1.67
half-life [12]: 38.1 min
CLint scaled [13]: 65.1 mL/min/kg
SMILES: O=C(/C=C/CNCCOc1ccc(Oc2c(-c3ccc(F)cc3)sc3cc(O)ccc23)cc1)N1CCC1
Activity [2]: 87.9%
Activity [3]: 5.3%
Activity [4]: 6.4%
Activity [5]: 12.5%
Activity [6]: 31.21%
Activity [7]: 51.43%
Activity [8]: 46.98%
Activity [9]: 15.48%
Activity [10]: 42.95%
